# Assay results reported in ChEMBL document CHEMBL5329156, “Discovery and development of novel substituted monohydrazides as potent antifungal agents” (RSC Med Chem, 2023).
# Active and inactive are the calls of the source. The rule behind the calls is not given here.
# Tests used:
# Candida albicans [1] = test: Antifungal activity against Candida albicans ATCC 10231 assessed as fungal growth inhibition by double dilution method; assay type: functional
# Summary of the method: (§1)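 Broth microdilution after CLSI M27-A3/M38-A2 with minor changes. Single colony grown overnight in YPD at 35 °C, 200 rpm. Compound final range 0.06-31.3 µg/mL; incubated 48 h at 35 °C.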
# Candida albicans [2] = test: Antifungal activity against Candida albicans ATCC 64124 assessed as fungal growth inhibition by double dilution method; assay type: functional
# Summary of the method: (§2)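 Broth microdilution after CLSI M27-A3/M38-A2 with minor modifications. A single colony was grown overnight in YPD at 35 °C with shaking at 200 rpm. Cells were mixed 1:1 with compound (final 0.06-31.3 µg/mL, from DMSO stocks) and incubated 48 h at 35 °C.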
# Candida albicans [3] = test: Antifungal activity against itraconazole/fluconazole susceptible Candida albicans ATCC MYA-2876 assessed as fungal growth inhibition by double dilution method; assay type: functional; summary of the method: as §2
# Candida albicans [4] = test: Antifungal activity against itraconazole/fluconazole resistant Candida albicans ATCC 90819 assessed as fungal growth inhibition by double dilution method; assay type: functional; summary of the method: as §2
# Candida albicans [5] = test: Antifungal activity against itraconazole/fluconazole susceptible Candida albicans ATCC MYA-2310 assessed as fungal growth inhibition by double dilution method; assay type: functional; summary of the method: as §2
# Candida albicans [6] = test: Antifungal activity against itraconazole/fluconazole resistant Candida albicans ATCC MYA-1237 assessed as fungal growth inhibition by double dilution method; assay type: functional; summary of the method: as §2
# Candida albicans [7] = test: Antifungal activity against itraconazole/fluconazole resistant Candida albicans ATCC MYA-1003 assessed as fungal growth inhibition by double dilution method; assay type: functional; summary of the method: as §2
# Nakaseomyces glabratus [8] = test: Antifungal activity against Candida glabrata ATCC 2001 assessed as fungal growth inhibition by double dilution method; assay type: functional; summary of the method: as §1
# Pichia kudriavzevii [9] = test: Antifungal activity against Pichia kudriavzevii ATCC 6258 assessed as fungal growth inhibition by double dilution method; assay type: functional; summary of the method: as §1
# Nakaseomyces glabratus [10] = test: Antifungal activity against Candida glabrata ATCC 22019 assessed as fungal growth inhibition by double dilution method; assay type: functional; summary of the method: as §1
# [Candida] auris [11] = Antifungal activity against Candida auris AR Bank # 0384 assessed as fungal growth inhibition by double dilution method; assay type: functional; settings: Candidozyma auris; summary of the method: as §1
# [Candida] auris [12] = Antifungal activity against Candida auris AR Bank # 0390 assessed as fungal growth inhibition by double dilution method; assay type: functional; settings: Candidozyma auris; summary of the method: as §1
# Cryptococcus neoformans = test: Antifungal activity against Cryptococcus neoformans ATCC MYA-895 assessed as fungal growth inhibition by double dilution method; assay type: functional; summary of the method: as §1
# Aspergillus terreus = test: Antifungal activity against Aspergillus terreus ATCC MYA-3633 assessed as fungal growth inhibition by double dilution method; assay type: functional
# Aspergillus fumigatus [13] = test: Antifungal activity against Aspergillus fumigatus NRRL 163 assessed as fungal growth inhibition by double dilution method; assay type: functional
# Aspergillus flavus = test: Antifungal activity against Aspergillus flavus ATCC MYA-3631 assessed as fungal growth inhibition by double dilution method; assay type: functional
# Aspergillus nidulans = test: Antifungal activity against Aspergillus nidulans ATCC 38163 assessed as fungal growth inhibition by double dilution method; assay type: functional
# Aspergillus fumigatus [14] = test: Antifungal activity against Aspergillus fumigatus NRRL 5109 assessed as fungal growth inhibition by double dilution method; assay type: functional
# Aspergillus fumigatus [15] = test: Antifungal activity against Aspergillus fumigatus NRRL 6113 assessed as fungal growth inhibition by double dilution method; assay type: functional
# [Candida] auris [16] = Antifungal activity against Candida auris AR Bank # 381 assessed as fungal growth inhibition by double dilution method; assay type: functional; settings: Candidozyma auris; summary of the method: as §1
# [Candida] auris [17] = Antifungal activity against Candida auris AR Bank # 382 assessed as fungal growth inhibition by double dilution method; assay type: functional; settings: Candidozyma auris; summary of the method: as §1
# [Candida] auris [18] = Antifungal activity against Candida auris AR Bank # 383 assessed as fungal growth inhibition by double dilution method; assay type: functional; settings: Candidozyma auris; summary of the method: as §1
# [Candida] auris [19] = Antifungal activity against Candida auris AR Bank # 384 assessed as fungal growth inhibition by double dilution method; assay type: functional; settings: Candidozyma auris; summary of the method: as §1
# [Candida] auris [20] = Antifungal activity against Candida auris AR Bank # 385 assessed as fungal growth inhibition by double dilution method; assay type: functional; settings: Candidozyma auris; summary of the method: as §1
# [Candida] auris [21] = Antifungal activity against Candida auris AR Bank # 386 assessed as fungal growth inhibition by double dilution method; assay type: functional; settings: Candidozyma auris; summary of the method: as §1
# [Candida] auris [22] = Antifungal activity against Candida auris AR Bank # 387 assessed as fungal growth inhibition by double dilution method; assay type: functional; settings: Candidozyma auris; summary of the method: as §1
# [Candida] auris [23] = Antifungal activity against Candida auris AR Bank # 388 assessed as fungal growth inhibition by double dilution method; assay type: functional; settings: Candidozyma auris; summary of the method: as §1
# [Candida] auris [24] = Antifungal activity against Candida auris AR Bank # 389 assessed as fungal growth inhibition by double dilution method; assay type: functional; settings: Candidozyma auris; summary of the method: as §1
# [Candida] auris [25] = Antifungal activity against Candida auris AR Bank # 390 assessed as fungal growth inhibition by double dilution method; assay type: functional; settings: Candidozyma auris; summary of the method: as §1
# Candida duobushaemulonii [26] = test: Antifungal activity against Candida duobushaemulonii AR Bank # 391 assessed as fungal growth inhibition by double dilution method; assay type: functional; settings: Candidozyma duobushaemuli; summary of the method: as §1
# Candida duobushaemulonii [27] = test: Antifungal activity against Candida duobushaemulonii AR Bank # 392 assessed as fungal growth inhibition by double dilution method; assay type: functional; settings: Candidozyma duobushaemuli; summary of the method: as §1
# [Candida] haemuloni [28] = Antifungal activity against Candida haemulonii AR Bank # 393 assessed as fungal growth inhibition by double dilution method; assay type: functional; settings: Candidozyma haemuli; summary of the method: as §1
# Candida duobushaemulonii [29] = test: Antifungal activity against Candida duobushaemulonii AR Bank # 394 assessed as fungal growth inhibition by double dilution method; assay type: functional; settings: Candidozyma duobushaemuli; summary of the method: as §1
# [Candida] haemuloni [30] = Antifungal activity against Candida haemulonii AR Bank # 395 assessed as fungal growth inhibition by double dilution method; assay type: functional; settings: Candidozyma haemuli; summary of the method: as §1
# Kodamaea ohmeri = test: Antifungal activity against Kodamaea ohmeri AR Bank # 396 assessed as fungal growth inhibition by double dilution method; assay type: functional; summary of the method: as §1
# Pichia kudriavzevii [31] = test: Antifungal activity against Pichia kudriavzevii AR Bank # 397 assessed as fungal growth inhibition by double dilution method; assay type: functional; summary of the method: as §1
# Clavispora lusitaniae = test: Antifungal activity against Clavispora lusitaniae AR Bank # 398 assessed as fungal growth inhibition by double dilution method; assay type: functional; summary of the method: as §1
# Saccharomyces cerevisiae [32] = test: Antifungal activity against Saccharomyces cerevisiae AR Bank # 399 assessed as fungal growth inhibition by double dilution method; assay type: functional; summary of the method: as §1
# Saccharomyces cerevisiae [33] = test: Antifungal activity against Saccharomyces cerevisiae AR Bank # 400 assessed as fungal growth inhibition by double dilution method; assay type: functional; summary of the method: as §1
# Candida albicans [34] = test: Antibiofilm activity against Candida albicans ATCC 10231 assessed as reduction in biofilm production at 1.96 to 3.9 microg/ml by biofilm formation assay; assay type: functional, organism-based; settings: dose 1.96-3.9 µg/ml
Compound,MIC (Candida albicans [1]) [µg/mL],MIC (Candida albicans [2]) [µg/mL],MIC (Candida albicans [3]) [µg/mL],MIC (Candida albicans [4]) [µg/mL],MIC (Candida albicans [5]) [µg/mL],MIC (Candida albicans [6]) [µg/mL],MIC (Candida albicans [7]) [µg/mL],MIC (Nakaseomyces glabratus [8]) [µg/mL],MIC (Pichia kudriavzevii [9]) [µg/mL],MIC (Nakaseomyces glabratus [10]) [µg/mL],MIC ([Candida] auris [11]) [µg/mL],MIC ([Candida] auris [12]) [µg/mL],MIC (Cryptococcus neoformans) [µg/mL],MIC (Aspergillus terreus) [µg/mL],MIC (Aspergillus fumigatus [13]) [µg/mL],MIC (Aspergillus flavus) [µg/mL],MIC (Aspergillus nidulans) [µg/mL],MIC (Aspergillus fumigatus [14]) [µg/mL],MIC (Aspergillus fumigatus [15]) [µg/mL],MIC ([Candida] auris [16]) [µg/mL],other results
O=C(NNc1ccc(Cl)cc1)c1ccccn1,0.12,0.98,1.95,0.24,0.98,0.98,0.98,1.95,1.95,3.9,1.95,1.95,0.49,3.9,> 31.3,31.3,0.49,7.8,15.6,1.95,MIC ([Candida] auris [17]): 3.9 µg/mL; MIC ([Candida] auris [18]): 1.95 µg/mL; MIC ([Candida] auris [19]): 1.95 µg/mL; MIC ([Candida] auris [20]): 1.95 µg/mL; MIC ([Candida] auris [21]): 0.98 µg/mL; MIC ([Candida] auris [22]): 1.95 µg/mL; MIC ([Candida] auris [23]): 1.95 µg/mL; MIC ([Candida] auris [24]): 0.98 µg/mL; MIC ([Candida] auris [25]): 1.95 µg/mL; MIC (Candida duobushaemulonii [26]): 0.98 µg/mL; MIC (Candida duobushaemulonii [27]): 0.98 µg/mL; MIC ([Candida] haemuloni [28]): 0.49 µg/mL; MIC (Candida duobushaemulonii [29]): 0.4 µg/mL; MIC ([Candida] haemuloni [30]): 0.12 µg/mL; MIC (Kodamaea ohmeri): 0.24 µg/mL; MIC (Pichia kudriavzevii [31]): 0.24 µg/mL; MIC (Clavispora lusitaniae): 0.98 µg/mL; MIC (Saccharomyces cerevisiae [32]): 0.98 µg/mL; MIC (Saccharomyces cerevisiae [33]): 0.98 µg/mL; Activity (Candida albicans [34]): Active
O=C(NNc1cc(Cl)cc(Cl)c1)c1ccccn1,0.24,1.95,1.95,0.98,1.95,3.9,1.95,7.8,0.98,1.95,7.8,1.95,0.49,1.95,> 31.3,> 31.3,0.49,> 31.3,> 31.3,3.9,MIC ([Candida] auris [17]): 0.98 µg/mL; MIC ([Candida] auris [18]): 1.95 µg/mL; MIC ([Candida] auris [19]): 7.8 µg/mL; MIC ([Candida] auris [20]): 1.95 µg/mL; MIC ([Candida] auris [21]): 0.98 µg/mL; MIC ([Candida] auris [22]): 0.98 µg/mL; MIC ([Candida] auris [23]): 3.9 µg/mL; MIC ([Candida] auris [24]): 1.95 µg/mL; MIC ([Candida] auris [25]): 3.9 µg/mL; MIC (Candida duobushaemulonii [26]): 0.98 µg/mL; MIC (Candida duobushaemulonii [27]): 0.98 µg/mL; MIC ([Candida] haemuloni [28]): 0.24 µg/mL; MIC (Candida duobushaemulonii [29]): 0.49 µg/mL; MIC ([Candida] haemuloni [30]): 0.24 µg/mL; MIC (Kodamaea ohmeri): 0.49 µg/mL; MIC (Pichia kudriavzevii [31]): 0.49 µg/mL; MIC (Clavispora lusitaniae): 3.9 µg/mL; MIC (Saccharomyces cerevisiae [32]): 3.9 µg/mL; MIC (Saccharomyces cerevisiae [33]): 3.9 µg/mL; Activity (Candida albicans [34]): inactive
